From ChEMBL document CHEMBL3244380, “Preparation and antitumor activity of 1-aryl-3,3-dimethyltriazene derivatives” (1977)

How the values were obtained:
Assay type in all cases: functional
Details in all cases: TLX-5, ip, 72 h, route intraperitoneal
[1] = Antitumor activity against mouse TLX5 cells allografted in CBA/LAC mouse assessed as increase in life span at 50 mg/kg, ip from day 3 to 7 from tumor inoculation relative to control
In short: (§1)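 TLX5 lymphoma cells implanted subcutaneously in the inguinal region of female CBA/LAC mice. Drug given as a freshly made solution in acetone–arachis oil 10/90 (v:v), intraperitoneally once daily from day 3 to 7 after tumour inoculation. Five animals per dose level, ten controls. Read-out was %ILS over controls, with analysis of variance used for significance.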

[2] = Antitumor activity against mouse TLX5 cells allografted in CBA/LAC mouse assessed as increase in life span at 100 mg/kg, ip from day 3 to 7 from tumor inoculation relative to control; in short: as §1
[3] = Antitumor activity against mouse TLX5 cells allografted in CBA/LAC mouse assessed as increase in life span at 400 mg/kg, ip from day 3 to 7 from tumor inoculation relative to control; in short: as §1
[4] = Antitumor activity against mouse TLX5 cells allografted in CBA/LAC mouse assessed as increase in life span at 200 mg/kg, ip from day 3 to 7 from tumor inoculation relative to control; in short: as §1
[5] = Antitumor activity against mouse TLX5 cells allografted in CBA/LAC mouse assessed as increase in life span at 12.5 mg/kg, ip from day 3 to 7 from tumor inoculation relative to control; in short: as §1
[6] = Antitumor activity against mouse TLX5 cells allografted in CBA/LAC mouse assessed as increase in life span at 25 mg/kg, ip from day 3 to 7 from tumor inoculation relative to control; in short: as §1
[7] = Antitumor activity against mouse TLX5 cells allografted in CBA/LAC mouse assessed as increase in life span at 6.25 mg/kg, ip from day 3 to 7 from tumor inoculation relative to control; in short: as §1
[8] = Antitumor activity against mouse TLX5 cells allografted in CBA/LAC mouse assessed as increase in life span at 10 mg/kg, ip from day 3 to 7 from tumor inoculation relative to control; in short: as §1
[9] = Antitumor activity against mouse TLX5 cells allografted in CBA/LAC mouse assessed as increase in life span at 2.5 mg/kg, ip from day 3 to 7 from tumor inoculation relative to control; in short: as §1
[10] = Antitumor activity against mouse TLX5 cells allografted in CBA/LAC mouse assessed as increase in life span at 40 mg/kg, ip from day 3 to 7 from tumor inoculation relative to control; in short: as §1
[11] = Antitumor activity against mouse TLX5 cells allografted in CBA/LAC mouse assessed as increase in life span at 5 mg/kg, ip from day 3 to 7 from tumor inoculation relative to control; in short: as §1
[12] = Antitumor activity against mouse TLX5 cells allografted in CBA/LAC mouse assessed as increase in life span at 20 mg/kg, ip from day 3 to 7 from tumor inoculation relative to control; in short: as §1
[13] = Antitumor activity against mouse TLX5 cells allografted in CBA/LAC mouse assessed as increase in life span at 800 mg/kg, ip from day 3 to 7 from tumor inoculation relative to control; in short: as §1
[14] = Antitumor activity against mouse TLX5 cells allografted in CBA/LAC mouse assessed as increase in life span at 3.12 mg/kg, ip from day 3 to 7 from tumor inoculation relative to control; in short: as §1
[15] = Antitumor activity against mouse TLX5 cells allografted in CBA/LAC mouse assessed as increase in life span at 160 mg/kg, ip from day 3 to 7 from tumor inoculation relative to control; in short: as §1
[16] = Antitumor activity against mouse TLX5 cells allografted in CBA/LAC mouse assessed as increase in life span at 80 mg/kg, ip from day 3 to 7 from tumor inoculation relative to control; in short: as §1

SMILES | ILS at 50 mg/kg [1] [%] | ILS at 100 mg/kg [2] [%] | ILS at 400 mg/kg [3] [%] | ILS at 200 mg/kg [4] [%] | ILS at 12.5 mg/kg [5] [%] | ILS at 25 mg/kg [6] [%] | ILS at 6.25 mg/kg [7] [%] | ILS at 10 mg/kg [8] [%] | ILS at 2.5 mg/kg [9] [%] | ILS at 40 mg/kg [10] [%] | ILS at 5 mg/kg [11] [%] | ILS at 20 mg/kg [12] [%] | ILS at 800 mg/kg [13] [%] | ILS at 3.12 mg/kg [14] [%] | ILS at 160 mg/kg [15] [%] | ILS at 80 mg/kg [16] [%]
CCOc1ccc(/C=N/NC(=O)c2ccc(/N=N/N(C)C)cc2)cc1 | 29 | 50 | 63 | 65 | 0 | 13 | – | – | – | – | – | – | – | – | – | –
CN(C)/N=N/c1ccc(C(=O)Nn2cnnc2)cc1 | 47 | 49 | -14 | 28 | -1 | 32 | – | – | – | – | – | – | – | – | – | –
CN(C)/N=N/c1ccc(C(=O)N=[N+]=[N-])cc1 | 46 | 51 | – | -72 | 4.6 | 21 | -1 | – | – | – | – | – | – | – | – | –
CN(C)/N=N/c1ccc(C(=O)N/N=C/c2ccc([N+](=O)[O-])cc2)cc1 | 8.7 | 16 | 20 | 26 | -1 | -1 | – | – | – | – | – | – | – | – | – | –
CN(C)/N=N/c1ccc(C(=O)N/N=C/c2ccc(I)cc2)cc1 | 40 | 54 | – | -38 | 11 | 15 | – | – | – | – | – | – | – | – | – | –
COc1ccc(/C=N/NC(=O)c2ccc(/N=N/N(C)C)cc2)c(OC)c1 | 48 | 52 | -33 | 35 | 1.9 | 19 | – | – | – | – | – | – | – | – | – | –
CCCNC(=O)NNC(=O)c1ccc(/N=N/N(C)C)cc1 | 61 | 44 | -44 | 49 | -1 | 10 | – | – | – | – | – | – | – | – | – | –
CCCN(CCC)NC(=O)c1ccc(/N=N/N(C)C)cc1 | – | – | – | – | – | – | – | 0 | -3.7 | -32 | -3.7 | 20 | – | – | – | –
CN(C)/N=N/c1ccc(C(=O)N/N=C/c2ccc(Cl)cc2)cc1 | 40 | 44 | -23 | 51 | 4.6 | 14 | – | – | – | – | – | – | – | – | – | –
CN(C)/N=N/c1ccc(C(=O)N/N=C/c2ccccc2)cc1 | 49 | 36 | -26 | 1.8 | 26 | 24 | – | – | – | – | – | – | – | – | – | –
CN(C)/N=N/c1ccc(C(N)=O)cc1 | 51 | 47 | -61 | 3.9 | 14 | 55 | – | – | – | – | – | – | – | – | – | –
CN(C)/N=N/c1ccc(C(=O)NNC(O)c2ccc([N+](=O)[O-])cc2)cc1 (stereo not drawn) | 12 | 74 | 71 | 83 | – | 6.5 | – | – | – | – | – | – | 44 | – | – | –
CN(C)/N=N/c1ccc(S(=O)(=O)Nn2cnnc2)cc1 | 0.9 | 4.6 | 14 | 16 | 0.9 | 4.6 | – | – | – | – | – | – | – | – | – | –
CN(C)/N=N/c1ccc(S(=O)(=O)N(CCCl)CCCl)cc1 | 2.9 | -3.7 | – | – | -1 | 0 | -3.7 | – | – | – | – | – | – | -3.7 | – | –
CN(C)/N=N/c1ccc(C(=O)N/N=C/c2ccc(Br)cc2)cc1 | 52 | 52 | -35 | 60 | 7.6 | 21 | – | – | – | – | – | – | – | – | – | –
CN(C)/N=N/c1ccc(S(=O)(=O)N(C)C)cc1 | 9.4 | 34 | – | -36 | 0 | 7.5 | – | – | – | – | – | – | – | – | – | –
CN(C)/N=N/c1ccc(C(=O)N/N=C/c2ccccc2[N+](=O)[O-])cc1 | 49 | 51 | 59 | 57 | 44 | 40 | – | – | – | – | – | – | – | – | – | –
CN(C)/N=N/c1ccc(C(=O)NN)cc1 | – | – | – | – | – | – | – | 59 | – | 57 | – | 55 | – | – | -46 | 44
CCNC(=S)NNC(=O)c1ccc(/N=N/N(C)C)cc1 | 18 | 55 | – | -31 | -1 | 16 | – | – | – | – | – | – | – | – | – | –
CCO/C=N/NC(=O)c1ccc(/N=N/N(C)C)cc1 | 43 | -27 | – | – | 13 | 30 | – | – | – | – | – | – | – | – | – | –
